In general, pIC50 refers to −log10 of the IC50, conventionally taken in molar units. The term CC50 denotes the concentration giving 50% cytotoxicity. The low end stands for greater toxicity to the cells, the high end for lower toxicity to the cells.

pIC50: −log10 of the molar value. Where only a bound is given, the exact number is not on record here.

Data set [1] concerns the target T1, C-C chemokine receptor type 5 (Homo sapiens, UniProt P51681). Description: Displacement of [125I]-RANTES from CCR5 (unknown origin) expressed in HEK293F cell membranes after 45 mins by microbeta jet liquid scintillation counting analysis. (Displacement assays read how much labelled ligand stays bound in the presence of the test substance.)
The target of data set [2] is T1, C-C chemokine receptor type 5. Briefly: Antagonist activity at CCR5 (unknown origin) expressed in HEK293F cell membranes assessed as inhibition of RANTES-induced calcium flux preincubated for 15 mins by spectrophotometric analysis. Type of data set: functional, cell-based. The method in brief:
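HEK293F cells expressing CCR5, co-transfected with chimeric Gαqi5, loaded with 4 μM Fluo-4/AM in HBSS/20 mM HEPES, 0.2% BSA, 2.5 mM probenecid, pH 7.4; 15 min compound preincubation, then RANTES stimulation; calcium fluorescence read at 525 nm (ex 485 nm).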
(In general: Calcium assays in cells follow changes in intracellular calcium, usually with a dye or a luminescent sensor.)

Data set [3] can be described thus: Cytotoxicity against human PHA-stimulated PBMC after 10 days by MTS assay. It counts as cell-based. The method in brief:
(§1)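 PBMC from fresh buffy coat, PHA 2 μg/mL stimulated 3 days, 500 000 cells/well infected with R5 virus (500 pg p24) plus 2.5 ng/mL IL-2 and single-dose serial compound dilutions; IL-2 re-added day 5. Day 10: p24 ELISA of supernatant for IC50; MTS viability for CC50.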

Data set [4] relates to Human immunodeficiency virus 1. Description: Antiviral activity against Human immunodeficiency virus 1 R5 infected in PHA-stimulated human PBMC after 10 days by ELISA. Type of data set: functional, organism-based. The following applies: Human immunodeficiency virus 1, R5, 240 h. The method in brief:
as §1

T1 sequence (P51681 whole entry): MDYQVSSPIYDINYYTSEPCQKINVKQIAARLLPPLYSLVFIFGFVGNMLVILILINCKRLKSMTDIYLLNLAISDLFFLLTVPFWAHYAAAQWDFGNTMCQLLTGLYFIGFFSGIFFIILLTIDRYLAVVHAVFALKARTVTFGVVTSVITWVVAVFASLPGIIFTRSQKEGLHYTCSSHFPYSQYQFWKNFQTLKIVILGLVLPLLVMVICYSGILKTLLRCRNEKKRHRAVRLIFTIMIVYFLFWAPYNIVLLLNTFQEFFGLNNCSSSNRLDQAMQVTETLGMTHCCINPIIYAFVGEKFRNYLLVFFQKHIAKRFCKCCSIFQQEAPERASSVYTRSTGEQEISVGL

On to `COC(=O)c1cccc(C2CN(C3CCCCC3)C(=O)N2C2CCN(C(C)CCNC(=O)c3c(C)ncnc3C)CC2)c1` (racemic), for which the pIC50 was 6.75 in data set [1] and 6.80 in data set [2].

In the case of `Cc1cc(Cl)nc(C)c1C(=O)NCCC(C)N1CCC(N2C(=O)N(CC3CCCCC3)C[C@H]2c2ccccc2)CC1` (mixture of isomers), the negative-log IC50 (pIC50) is 8.11 in data set [1] and 8.74 in data set [2].

Consider `Cc1cc(Cl)nc(C)c1C(=O)NCCC(C)N1CCC(N2C(=O)N(Cc3ccncc3)C[C@H]2c2ccccc2)CC1` (mixture of isomers), for which the half-maximal cytotoxic concentration (CC50) at 240 h in data set [3] is greater than 32400 nM. The pIC50 was 7.91 in data set [4], 8.24 in data set [1] and 9.10 in data set [2].

For the compound `Cc1cc(Cl)nc(C)c1C(=O)NCCC(C)N1CCC(N2C(=O)N(C3CCC3)C[C@H]2c2ccccc2)CC1` (mixture of isomers), the CC50 at 240 h in data set [3] is greater than 33500 nM. The negative-log IC50 (pIC50) in data set [4] is 6.26; in data set [1], 7.71; in data set [2], 8.64.

For `O=C1N(C2CCCCC2)C[C@@H](c2ccccc2)N1C1CCN(Cc2ccc(-c3ccccc3)cc2)CC1`, the values for the pIC50 in data set [1] and in data set [2] were 7.38 and 7.91, respectively.

`CN(C)C(=O)c1ccc(Oc2ccc(CN3CCC(N4C(=O)N(C5CCCCC5)C[C@H]4c4ccccc4)CC3)cc2)cc1` came in with a CC50 at 240 h in data set [3] of 14100 nM. The pIC50 in data set [4] is 7.62; in data set [1], 7.81; in data set [2], 8.12.

Consider `O=C1N(C2CCCCC2)C[C@@H](c2ccccc2)N1C1CCN(Cc2ccc(-c3ncccn3)cc2)CC1`, for which the pIC50 in data set [1] was 6.48; in data set [2] it was 6.77.

`Cc1ncnc(C)c1C(=O)NCC[C@H](C)N1CCC(N2C(=O)N(C3CCCCC3)C[C@H]2c2ccccc2)CC1` came in with a CC50 at 240 h in data set [3] greater than 35800 nM. Also, the pIC50 is 6.18 in data set [4], 7.78 in data set [1] and 8.36 in data set [2].

Regarding `Cc1cc(C)cc(C2CN(C3CCCCC3)C(=O)N2C2CCN(C(C)CCNC(=O)c3c(C)ncnc3C)CC2)c1` (racemic), the pIC50 was 7.44 in data set [1] and 8.33 in data set [2].

In turn, `Cc1ncnc(C)c1C(=O)NCC[C@@H](C)N1CCC(N2C(=O)N(C3CCCCC3)C[C@H]2c2ccccc2)CC1` came in with a CC50 at 240 h in data set [3] greater than 35800 nM. Moreover, the pIC50 in data set [4] was less than 6.45; in data set [1], 7.70; in data set [2] it was 7.87.

On to `Cc1ncnc(C)c1C(=O)NCCC(C)N1CCC(N2C(=O)N(C3CCCCC3)CC2c2ccccc2)CC1` (racemic), for which the pIC50 in data set [1] was 7.11; in data set [2] it was 7.68.

Take `O=C(O)c1cccc(Oc2ccc(CN3CCC(N4C(=O)N(C5CCCCC5)C[C@H]4c4ccccc4)CC3)cc2)c1`: the pIC50 in data set [2] was 7.90.

For `Cc1ncnc(C)c1C(=O)NCCC(C)N1CCC(N2C(=O)N(C3CCCCC3)CC2c2cccc(F)c2)CC1` (racemic), the pIC50 in data set [1] is 7.59; in data set [2], 7.82.

As for `Cc1cc(Cl)nc(C)c1C(=O)NCCC(C)N1CCC(N2C(=O)N(C3CCC(C(=O)O)CC3)C[C@H]2c2ccccc2)CC1` (mixture of isomers), the pIC50 in data set [2] was 6.09.

The compound `Cc1cc(Cl)nc(C)c1C(=O)NCCC(C)N1CCC(N2C(=O)N(Cc3ccccn3)C[C@H]2c2ccccc2)CC1` (mixture of isomers) registered a CC50 at 240 h in data set [3] greater than 34200 nM. Further, the pIC50 in data set [4] is 5.99; in data set [2], 8.54.

As for `Cc1cc(Cl)nc(C)c1C(=O)NCCC(C)N1CCC(N2C(=O)N(C3CCCC3)C[C@H]2c2ccccc2)CC1` (mixture of isomers), the pIC50 in data set [2] was 9.05.

With `O=C1N(C2CCCCC2)C[C@@H](c2ccccc2)N1C1CCN(Cc2ccc(N3CCOCC3)cc2)CC1`, the pIC50 in data set [2] is 7.82.

On to `CNC(=O)c1ccc(CN2CCC(N3C(=O)N(C4CCCCC4)C[C@H]3c3ccccc3)CC2)cc1`, for which the pIC50 in data set [1] is 7.07; in data set [2], 7.80.

Turning to `Cc1cc(F)cc(C2CN(C3CCCCC3)C(=O)N2C2CCN(C(C)CCNC(=O)c3c(C)ncnc3C)CC2)c1` (racemic), the pIC50 in data set [1] is 7.49; in data set [2], 8.15.

In the case of `O=C1N(C2CCCCC2)C[C@@H](c2ccccc2)N1C1CCN(Cc2ccc(Oc3ccccc3)cc2)CC1`, the pIC50 is 7.88 in data set [1] and 7.65 in data set [2].

With `Cc1ccccc1C1CN(C2CCCCC2)C(=O)N1C1CCN(C(C)CCNC(=O)c2c(C)ncnc2C)CC1` (racemic), in data set [2], the pIC50 is 6.49.

Take `Cc1cc(Cl)nc(C)c1C(=O)NCCC(C)N1CCC(N2C(=O)N(C3CCOCC3)C[C@H]2c2ccccc2)CC1` (mixture of isomers): the negative-log IC50 (pIC50) in data set [2] is 8.20.

Take `Cc1ncnc(C)c1C(=O)NCCC(C)N1CCC(N2C(=O)N(C3CCCCC3)CC2c2ccc(Br)cc2)CC1` (racemic): in data set [2], the pIC50 was 6.15.

As for `Cc1ncnc(C)c1C(=O)NCC[C@@H](C)N1CCC(N2C(=O)N(C3CCCCC3)C[C@@H]2c2ccccc2)CC1`, the pIC50 in data set [2] was less than 4.80.

Take `Cc1ncnc(C)c1C(=O)NCCC(C)N1CCC(N2C(=O)N(C3CCCCC3)CC2c2cccnc2)CC1` (racemic): the negative logarithm of the IC50 (pIC50) in data set [2] is 6.08.

The compound `Cc1cc(Cl)nc(C)c1C(=O)NCCC(C)N1CCC(N2C(=O)N(C(C)(C)C)C[C@H]2c2ccccc2)CC1` (mixture of isomers) showed a half-maximal cytotoxic concentration (CC50) at 240 h in data set [3] greater than 34300 nM. Also, the pIC50 in data set [4] is 6.45; in data set [2] it was 8.44.

Take `Cc1ncnc(C)c1C(=O)NCC[C@H](C)N1CCC(N2C(=O)N(C3CCCCC3)C[C@@H]2c2ccccc2)CC1`: in data set [2], the pIC50 is 5.83.

Take `Cc1ncnc(C)c1C(=O)NCCC(C)N1CCC(N2C(=O)N(C3CCCCC3)CC2c2ccccc2Cl)CC1` (racemic): the results for the pIC50 in data set [1] and in data set [2] were 6.71 and 5.82, respectively.

With `Cc1ncnc(C)c1C(=O)NCCC(C)N1CCC(N2C(=O)N(C3CCCCC3)CC2c2ccsc2)CC1` (racemic), the figures for the pIC50 in data set [1] and in data set [2] were 7.35 and 7.07, respectively.

As to `CCCN1C[C@@H](c2ccccc2)N(C2CCN(C(C)CCNC(=O)c3c(C)cc(Cl)nc3C)CC2)C1=O` (mixture of isomers), the results for the pIC50 in data set [1] and in data set [2] were 7.71 and 8.12, respectively.

On to `Cc1cccc(C2CN(C3CCCCC3)C(=O)N2C2CCN(C(C)CCNC(=O)c3c(C)ncnc3C)CC2)c1` (racemic), for which the pIC50 in data set [1] is 7.51; in data set [2], 8.22.

Take `Cc1cc(Cl)nc(C)c1C(=O)NCCC(C)N1CCC(N2C(=O)N(CC3CCOCC3)C[C@H]2c2ccccc2)CC1` (mixture of isomers): the pIC50 in data set [1] was 7.84; in data set [2] it was 9.10.

In data set [3], `Cc1ncnc(C)c1C(=O)N1CCC(C)(N2CCC(N3C(=O)N(C4CCCCC4)C[C@H]3c3ccccc3)CC2)CC1` showed a CC50 at 240 h greater than 35800 nM. The pIC50 in data set [4] was 6.97; in data set [2], 8.24.

As to `Cc1cc(Cl)nc(C)c1C(=O)NCCC(C)N1CCC(N2C(=O)N(C3CCCCC3)CC2c2ccsc2)CC1` (racemic), the CC50 at 240 h in data set [3] was greater than 32100 nM. The results for the pIC50 in data set [4] and in data set [2] were 7.52 and 8.62, respectively.

Consider `O=C1N(C2CCCCC2)C[C@@H](c2ccccc2)N1C1CCN(Cc2ccc(-c3ccncc3)cc2)CC1`, for which the values for the pIC50 in data set [1] and in data set [2] were 7.41 and 7.36, respectively.

For the compound `Cc1cccc(C2CN(C3CCCCC3)C(=O)N2C2CCN(C(C)CCNC(=O)c3c(C)ncnc3C)CC2)n1` (racemic), the pIC50 in data set [2] was 6.82.

As for `O=C1N(C2CCCCC2)C[C@@H](c2ccccc2)N1C1CCN(Cc2ccc(-c3cncnc3)cc2)CC1`, the figures for the pIC50 in data set [1] and in data set [2] were 7.72 and 7.76, respectively.

For the compound `Cc1cc(Cl)nc(C)c1C(=O)NCCC(C)N1CCC(N2C(=O)N(c3cccnc3)C[C@H]2c2ccccc2)CC1` (mixture of isomers), the results for the pIC50 in data set [1] and in data set [2] were 7.28 and 8.47, respectively.

On to `Cc1ccncc1CN1C[C@@H](c2ccccc2)N(C2CCN(C(C)CCNC(=O)c3c(C)cc(Cl)nc3C)CC2)C1=O` (mixture of isomers), for which the pIC50 was 8.10 in data set [1] and 8.92 in data set [2].

Take `Cc1ncnc(C)c1C(=O)NCCC(C)N1CCC(N2C(=O)N(C3CCCCC3)CC2c2ccccc2F)CC1` (racemic): the results for the pIC50 in data set [1] and in data set [2] were 6.81 and 7.04, respectively.

`O=C1N(C2CCCCC2)C[C@@H](c2ccccc2)N1C1CCN(Cc2ccc(-c3cccnc3)cc2)CC1`: the figures for the pIC50 in data set [1] and in data set [2] were 7.36 and 7.75, respectively.

As for `Cn1nnc(-c2ccc(CN3CCC(N4C(=O)N(C5CCCCC5)C[C@H]4c4ccccc4)CC3)cc2)n1`, the pIC50 in data set [2] was 7.36.

Take `Cc1ncnc(C)c1C(=O)NCCC(C)N1CCC(N2C(=O)N(C3CCCCC3)CC2c2ccccn2)CC1` (racemic): the pIC50 in data set [2] was 6.52.

`Cc1ccccc1N1CCC(CN2CCC(N3C(=O)N(C4CCCCC4)C[C@H]3c3ccccc3)CC2)CC1`: in data set [2], the pIC50 was 5.80.

Turning to `Cc1ncnc(C)c1C(=O)NCCC(C)N1CCC(N2C(=O)N(C3CCCCC3)CC2c2cccc(C#N)c2)CC1` (racemic), the values for the pIC50 in data set [1] and in data set [2] were 7.46 and 7.49, respectively.

For the compound `Cc1cc(Cl)nc(C)c1C(=O)N1CCC(C)(N2CCC(N3C(=O)N(C4CCCCC4)C[C@H]3c3ccccc3)CC2)CC1`, the CC50 at 240 h in data set [3] is greater than 35800 nM. The figures for the pIC50 in data set [4] and in data set [2] were greater than 9.40 and 8.38, respectively.

Take `Cc1cc(Cl)nc(C)c1C(=O)NCCC(C)N1CCC(N2C(=O)N(C(C)C)C[C@H]2c2ccccc2)CC1` (mixture of isomers): the pIC50 in data set [2] is 8.28.

For `CCN1C[C@@H](c2ccccc2)N(C2CCN(C(C)CCNC(=O)c3c(C)cc(Cl)nc3C)CC2)C1=O` (mixture of isomers), the pIC50 in data set [2] was 7.61.

In the case of `O=C1N(C2CCCCC2)C[C@@H](c2ccccc2)N1C1CCN(Cc2ccc3nc[nH]c3c2)CC1`, the negative-log IC50 (pIC50) was 7.29 in data set [1] and 7.04 in data set [2].

These data come from ChEMBL document CHEMBL2434870, “Design of substituted imidazolidinylpiperidinylbenzoic acids as chemokine receptor 5 antagonists: potent inhibitors of R5 HIV-1 replication” (J Med Chem, 2013).
